We go through 1 compound from ChEMBL document CHEMBL3352456, “Design, synthesis and biological activity of a novel Rutin analogue with improved lipid soluble properties” (Bioorg Med Chem, 2015).

SMILES strings stand for the structures. Activity calls are given as the source filed them. No cut-off for these calls is given here.

The nature of series [1]: Antifungal activity against Microsporum canis Bodin CBS 4727 assessed as growth inhibition at 20 ug/ml measured on day 7 by sabouraud dextrose agar diffusion method relative to control. It is filed as functional. The procedure, abridged:
(§1)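 Dermatophyte strains kept on Sabouraud dextrose agar slants. Mycelium disks (10 mm) from a stationary-phase culture grown at 26 ± 1 °C on cellophane over SDA to log phase, then moved onto SDA containing compound added from DMSO stock at 45 °C (final DMSO 0.1%; DMSO-only controls). Colony diameter measured daily for 7 days. % inhibition = (dex − dex')/dex × 100. Three replicates per concentration; mean of three independent experiments.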
Background: Agar diffusion results depend on both activity and mobility in agar.

The test system of the next series is Trichophyton rubrum. Nature of the series: Antifungal activity against Trichophyton rubrum (Castellani) Sabouraud IHME 4321 assessed as growth inhibition at 100 ug/ml measured on day 7 by sabouraud dextrose agar diffusion method relative to control. It is filed as functional. As to conditions: (Castellani) Sabouraud IHME 4321, 168 h, read-out: GI. In outline: as §1

For another series, the system named is Trichophyton violaceum. Nature of the series: Antifungal activity against Trichophyton violaceum Malmsten CBS 459.61 assessed as growth inhibition at 100 ug/ml measured on day 7 by sabouraud dextrose agar diffusion method relative to control. Format: functional. The note with it: Malmsten CBS 459.61, 168 h, read-out: GI. The procedure, abridged: as §1
For series [2], the target named is Nuclear factor NF-kappa-B complex (Homo sapiens) (UniProt Q00653+P19838+Q04206). Description: Inhibition of NF-kappaB (unknown origin)/32P-labeled oligonucleotide interaction at 0.1 to 10 mM after 20 mins by electrophoretic mobility shift assay. It is filed as protein-complex assay. In outline:
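Probe was a double-stranded 32P-labelled oligonucleotide (0.25 ng) in buffer of 10% glycerol, 0.05% NP-40, 10 mM Tris-HCl pH 7.5, 50 mM NaCl, 0.5 mM DTT and 10 mM MgCl2. Compound and probe were bound for 20 min at room temperature, then recombinant NF-kappaB p50 was added for a further 20 min. Samples were run on 6% polyacrylamide in 0.25× TBE at 200 V.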
For orientation: Mobility shift assays separate free from complexed probe on a gel.

Series [3] has as its system K562. Nature of the series: Induction of apoptosis in human K562 cells assessed as live cells at 500 uM after 3 days by Annexin-V staining-based assay (reference value: 87.33%). Format: functional.
The subject of series [4] is K562. Description: Induction of apoptosis in human K562 cells assessed as live cells at 1000 uM after 3 days by Annexin-V staining-based assay (reference value: 87.33%). Format: functional.
The subject of series [5] is K562. Description: Induction of apoptosis in human K562 cells assessed as early apoptotic cells at 1000 uM after 3 days by Annexin-V staining-based assay (reference value: 5.41%). It is filed as functional.
For series [6], the system named is K562. Nature of the series: Induction of apoptosis in human K562 cells assessed as early apoptotic cells at 5 uM after 3 days by Annexin-V staining-based assay (reference value: 5.41%). Format: functional.
The test system of series [7] is K562. Nature of the series: Induction of apoptosis in human K562 cells assessed as dead cells at 500 uM after 3 days by Annexin-V staining-based assay (reference value: 1.29%). It is filed as functional.
For series [8], the system named is K562. Description: Induction of apoptosis in human K562 cells assessed as dead cells at 5 uM after 3 days by Annexin-V staining-based assay (reference value: 1.29%). Format: functional.
Series [9] relates to K562. Description: Induction of apoptosis in human K562 cells assessed as dead cells at 10 uM after 3 days by Annexin-V staining-based assay (reference value: 1.29%). Format: functional.
Series [10] concerns K562. Description: Induction of apoptosis in human K562 cells assessed as apoptotic cells at 10 uM after 3 days by Annexin-V staining-based assay (reference value: 11.37%). It is filed as functional.
Series [11] can be described thus: Antioxidant activity assessed as superoxide anion radical scavenging by photochemiluminescence method relative to trolox. It is filed as physicochemical. In outline: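 Superoxide was generated photochemically from luminol under UV light (351 nm). Lag time (water-soluble, ACW) or integrated light emission over 180 s (lipid-soluble, ACL) was compared with a Trolox standard curve. Samples were centrifuged 5 min at 16000 g and diluted 1:40 in water (ACW) or methanol (ACL). Triplicate determinations.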

A short description of series [12]: Antioxidant activity assessed as superoxide anion radical scavenging by photochemiluminescence method relative to trolox using formulation containing O/W. Format: physicochemical.

Chain of Nuclear factor NF-kappa-B complex (Homo sapiens) (P19838 whole entry, looked up): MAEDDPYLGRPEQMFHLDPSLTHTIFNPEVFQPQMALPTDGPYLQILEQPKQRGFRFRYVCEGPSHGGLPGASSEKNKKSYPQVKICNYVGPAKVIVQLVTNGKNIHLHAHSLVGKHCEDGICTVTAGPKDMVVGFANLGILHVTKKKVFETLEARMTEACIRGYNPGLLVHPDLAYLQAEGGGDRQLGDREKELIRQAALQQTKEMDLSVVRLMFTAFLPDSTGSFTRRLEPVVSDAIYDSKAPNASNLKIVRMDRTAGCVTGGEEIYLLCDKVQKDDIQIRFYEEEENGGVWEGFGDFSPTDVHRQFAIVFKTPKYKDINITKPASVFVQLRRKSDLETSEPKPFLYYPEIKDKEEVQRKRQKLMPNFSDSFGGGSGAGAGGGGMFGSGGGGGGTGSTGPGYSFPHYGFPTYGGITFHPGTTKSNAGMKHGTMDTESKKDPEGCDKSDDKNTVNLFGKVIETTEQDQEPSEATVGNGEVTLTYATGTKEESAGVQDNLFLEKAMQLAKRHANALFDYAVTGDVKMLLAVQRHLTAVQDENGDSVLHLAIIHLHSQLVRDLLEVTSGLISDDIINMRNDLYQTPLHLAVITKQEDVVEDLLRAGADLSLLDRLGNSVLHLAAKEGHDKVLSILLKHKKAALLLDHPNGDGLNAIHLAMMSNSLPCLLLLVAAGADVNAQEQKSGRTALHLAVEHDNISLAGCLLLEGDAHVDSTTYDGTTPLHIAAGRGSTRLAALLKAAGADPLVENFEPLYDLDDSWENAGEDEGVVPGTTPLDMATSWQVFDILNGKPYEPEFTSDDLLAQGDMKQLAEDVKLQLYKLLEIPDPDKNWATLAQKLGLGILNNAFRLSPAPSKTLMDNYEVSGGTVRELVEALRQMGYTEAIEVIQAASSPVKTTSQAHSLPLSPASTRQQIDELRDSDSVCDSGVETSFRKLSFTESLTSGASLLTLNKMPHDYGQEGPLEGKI
Chain of Nuclear factor NF-kappa-B complex (Homo sapiens) (Q00653 whole entry, looked up): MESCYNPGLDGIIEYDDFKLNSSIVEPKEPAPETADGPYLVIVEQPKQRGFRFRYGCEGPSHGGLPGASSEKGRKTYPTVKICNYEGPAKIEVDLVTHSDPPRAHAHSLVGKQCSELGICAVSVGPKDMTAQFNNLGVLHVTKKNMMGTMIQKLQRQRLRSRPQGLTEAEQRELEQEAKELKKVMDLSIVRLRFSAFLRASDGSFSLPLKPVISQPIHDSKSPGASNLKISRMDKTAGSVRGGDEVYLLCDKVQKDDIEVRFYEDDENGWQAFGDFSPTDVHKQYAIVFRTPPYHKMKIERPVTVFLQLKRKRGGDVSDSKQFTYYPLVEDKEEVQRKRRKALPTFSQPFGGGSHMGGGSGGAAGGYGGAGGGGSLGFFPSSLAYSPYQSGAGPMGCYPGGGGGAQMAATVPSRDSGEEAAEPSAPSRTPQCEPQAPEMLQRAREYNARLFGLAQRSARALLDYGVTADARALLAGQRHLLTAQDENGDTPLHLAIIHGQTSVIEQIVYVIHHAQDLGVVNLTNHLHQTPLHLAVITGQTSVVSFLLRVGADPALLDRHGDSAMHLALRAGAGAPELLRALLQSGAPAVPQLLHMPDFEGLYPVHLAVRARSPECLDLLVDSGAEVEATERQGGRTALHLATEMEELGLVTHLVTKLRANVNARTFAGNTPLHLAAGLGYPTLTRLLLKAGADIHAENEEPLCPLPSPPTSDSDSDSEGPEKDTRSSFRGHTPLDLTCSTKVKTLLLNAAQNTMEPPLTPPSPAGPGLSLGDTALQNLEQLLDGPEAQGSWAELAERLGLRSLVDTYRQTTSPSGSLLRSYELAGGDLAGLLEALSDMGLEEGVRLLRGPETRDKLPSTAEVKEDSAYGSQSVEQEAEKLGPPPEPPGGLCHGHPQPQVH
Chain of Nuclear factor NF-kappa-B complex (Homo sapiens) (Q04206 whole entry, looked up): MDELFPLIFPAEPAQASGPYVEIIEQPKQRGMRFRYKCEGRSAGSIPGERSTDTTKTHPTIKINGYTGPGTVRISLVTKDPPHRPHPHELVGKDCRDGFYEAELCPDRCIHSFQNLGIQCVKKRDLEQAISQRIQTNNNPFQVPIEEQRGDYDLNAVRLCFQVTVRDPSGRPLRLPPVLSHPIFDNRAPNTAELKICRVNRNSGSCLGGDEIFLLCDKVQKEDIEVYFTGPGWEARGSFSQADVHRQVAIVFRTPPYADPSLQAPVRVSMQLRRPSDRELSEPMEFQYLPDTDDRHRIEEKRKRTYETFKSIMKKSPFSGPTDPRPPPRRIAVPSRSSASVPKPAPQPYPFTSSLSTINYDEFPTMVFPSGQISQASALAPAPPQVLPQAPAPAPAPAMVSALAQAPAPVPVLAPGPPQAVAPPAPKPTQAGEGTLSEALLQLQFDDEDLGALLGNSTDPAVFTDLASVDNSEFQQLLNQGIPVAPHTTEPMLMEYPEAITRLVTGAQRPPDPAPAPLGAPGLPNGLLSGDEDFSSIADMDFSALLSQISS

Consider `C[C@@H]1O[C@@H](OC[C@H]2O[C@@H](Oc3c(-c4ccc(O)c(O)c4)oc4cc(O)cc(O)c4c3=O)[C@H](O)[C@@H](O)[C@@H]2O)[C@H](O)[C@H](O)[C@H]1O` [RUTIN], for which, in series [1], the “growth inhibition (GI)” value is “inactive”. In addition, the inhibition of growth at 100 µg/mL in the series on Trichophyton rubrum turned out to be 9.9%; in the series on Trichophyton violaceum it was 4.2%. Further, the inhibition entry in series [2] was “Active”. Moreover, the Activity amounted to 88.15% in the series with K562 [3]; 84.85% with K562 [4]; 8.6% with K562 [5]; 0.65% in the series on K562 [7]; 1883.08 µmol/g in [11]; 5.04 µmol/g in [12]. For the same compound, the result in the series with K562 [6], with K562 [8], with K562 [9] and with K562 [10] was inactive.
